# According to ChEMBL document CHEMBL1944596, “7,8-dichloro-1-oxo-β-carbolines as a versatile scaffold for the development of potent and selective kinase inhibitors with unusual binding modes” (J Med Chem, 2012):
# Experiments:
# [1] = biological target: T1, Serine/threonine-protein kinase PLK4 (Homo sapiens) (UniProt O00444); assay: Binding affinity to PLK4 assessed as change in thermal denaturation at 10 uM by thermal stability shift assay
# T1 sequence (whole entry): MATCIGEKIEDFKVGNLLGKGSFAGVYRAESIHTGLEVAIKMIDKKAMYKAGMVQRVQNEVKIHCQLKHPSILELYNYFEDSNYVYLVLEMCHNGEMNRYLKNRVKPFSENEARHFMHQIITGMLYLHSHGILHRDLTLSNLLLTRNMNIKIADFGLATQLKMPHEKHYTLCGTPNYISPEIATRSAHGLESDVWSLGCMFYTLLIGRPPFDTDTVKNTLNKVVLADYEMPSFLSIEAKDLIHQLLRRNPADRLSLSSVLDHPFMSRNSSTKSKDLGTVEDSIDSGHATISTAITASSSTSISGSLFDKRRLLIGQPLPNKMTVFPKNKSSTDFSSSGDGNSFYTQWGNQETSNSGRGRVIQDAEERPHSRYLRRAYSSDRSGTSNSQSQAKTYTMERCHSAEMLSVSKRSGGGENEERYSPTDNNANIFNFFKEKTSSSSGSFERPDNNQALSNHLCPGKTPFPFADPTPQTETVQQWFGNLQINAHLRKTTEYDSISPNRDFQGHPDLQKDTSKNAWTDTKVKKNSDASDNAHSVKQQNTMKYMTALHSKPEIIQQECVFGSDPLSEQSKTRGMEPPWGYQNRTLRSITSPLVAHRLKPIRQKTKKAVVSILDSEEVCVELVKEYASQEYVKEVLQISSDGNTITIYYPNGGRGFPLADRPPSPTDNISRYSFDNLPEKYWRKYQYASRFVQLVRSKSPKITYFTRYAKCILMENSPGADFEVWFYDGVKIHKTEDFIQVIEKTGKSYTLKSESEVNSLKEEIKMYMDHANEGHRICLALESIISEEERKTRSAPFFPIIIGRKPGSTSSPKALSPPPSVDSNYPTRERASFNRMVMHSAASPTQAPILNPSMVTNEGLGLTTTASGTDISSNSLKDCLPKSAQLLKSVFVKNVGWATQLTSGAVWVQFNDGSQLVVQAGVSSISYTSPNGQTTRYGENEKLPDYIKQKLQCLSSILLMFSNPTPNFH
# In short: (§1)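 Each compound was screened across a kinase panel by thermal stability shift assay. The read-out was the shift in protein melting temperature (ΔTm, in °C) relative to the unliganded kinase. A ΔTm of 4.0 °C served as the hit cutoff.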
# [2] = biological target: T2, Serine/threonine-protein kinase haspin (Homo sapiens) (UniProt Q8TF76); assay: Binding affinity to Haspin assessed as change in thermal denaturation at 10 uM by thermal stability shift assay; in short: as §1
# T2 sequence (whole entry): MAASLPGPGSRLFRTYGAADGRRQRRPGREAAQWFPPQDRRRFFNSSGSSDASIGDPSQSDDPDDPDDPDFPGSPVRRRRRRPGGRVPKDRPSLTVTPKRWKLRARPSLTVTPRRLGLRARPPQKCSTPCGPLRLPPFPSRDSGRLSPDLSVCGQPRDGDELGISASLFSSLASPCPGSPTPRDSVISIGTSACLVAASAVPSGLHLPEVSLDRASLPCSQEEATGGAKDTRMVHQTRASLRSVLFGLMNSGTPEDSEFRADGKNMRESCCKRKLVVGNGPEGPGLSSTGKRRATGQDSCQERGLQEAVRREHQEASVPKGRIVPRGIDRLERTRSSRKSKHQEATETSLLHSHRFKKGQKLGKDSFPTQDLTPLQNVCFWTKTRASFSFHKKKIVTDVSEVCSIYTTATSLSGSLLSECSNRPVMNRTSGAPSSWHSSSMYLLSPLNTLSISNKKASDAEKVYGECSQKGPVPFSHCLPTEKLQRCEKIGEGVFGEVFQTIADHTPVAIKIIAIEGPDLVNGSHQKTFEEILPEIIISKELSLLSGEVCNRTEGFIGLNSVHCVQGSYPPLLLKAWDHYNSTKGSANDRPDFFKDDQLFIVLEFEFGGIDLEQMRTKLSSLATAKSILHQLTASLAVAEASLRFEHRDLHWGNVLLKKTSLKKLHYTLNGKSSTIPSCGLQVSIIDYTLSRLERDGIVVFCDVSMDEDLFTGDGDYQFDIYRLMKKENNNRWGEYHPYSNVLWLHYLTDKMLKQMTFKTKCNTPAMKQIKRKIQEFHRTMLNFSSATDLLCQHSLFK
# [3] = biological target: Death-associated protein kinase 3 (Homo sapiens) (UniProt O43293); assay: Binding affinity to N-terminus His6-tagged DAPK3 expressed in Escherichia coli BL21 (DE3) cells coexpressing pCOEX assessed as change in thermal denaturation at 10 uM by thermal stability shift assay
# In short: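 DAPK3 was expressed in E. coli grown in TB with kanamycin and chloramphenicol at 37 °C, cooled to 25 °C, and induced with 0.5 mM IPTG. Binding was read as thermal-shift ΔTm in °C.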
# [4] = biological target: T3, Serine/threonine-protein kinase 17A (Homo sapiens) (UniProt Q9UEE5); assay: Binding affinity to DRAK1 assessed as change in thermal denaturation at 10 uM by thermal stability shift assay; in short: as §1
# T3 sequence (whole entry): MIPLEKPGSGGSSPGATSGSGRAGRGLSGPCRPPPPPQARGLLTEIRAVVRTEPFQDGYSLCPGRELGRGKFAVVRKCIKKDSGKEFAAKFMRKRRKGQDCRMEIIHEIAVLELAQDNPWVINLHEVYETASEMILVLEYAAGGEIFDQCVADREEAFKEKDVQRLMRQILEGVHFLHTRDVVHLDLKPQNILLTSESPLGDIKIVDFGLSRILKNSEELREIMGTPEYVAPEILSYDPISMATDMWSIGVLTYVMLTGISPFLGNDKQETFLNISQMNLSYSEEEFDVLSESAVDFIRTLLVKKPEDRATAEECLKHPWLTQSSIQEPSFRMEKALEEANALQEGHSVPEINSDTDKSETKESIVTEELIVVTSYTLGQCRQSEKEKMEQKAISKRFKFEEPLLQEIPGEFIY
# [5] = biological target: Dual specificity protein kinase CLK1 (Homo sapiens) (UniProt P49759); assay: Binding affinity to CLK1 assessed as change in thermal denaturation at 10 uM by thermal stability shift assay; in short: as §1
# [6] = biological target: Ribosomal protein S6 kinase alpha-1 (Homo sapiens) (UniProt Q15418); assay: Binding affinity to RSK1 assessed as change in thermal denaturation at 10 uM by thermal stability shift assay
# [7] = biological target: TGF-beta receptor type-2 (Homo sapiens) (UniProt P37173); assay: Binding affinity to TGFBR2 assessed as change in thermal denaturation at 10 uM by thermal stability shift assay; in short: as §1
# TGF-beta receptor type-2 (Homo sapiens), sequence (P37173 whole entry): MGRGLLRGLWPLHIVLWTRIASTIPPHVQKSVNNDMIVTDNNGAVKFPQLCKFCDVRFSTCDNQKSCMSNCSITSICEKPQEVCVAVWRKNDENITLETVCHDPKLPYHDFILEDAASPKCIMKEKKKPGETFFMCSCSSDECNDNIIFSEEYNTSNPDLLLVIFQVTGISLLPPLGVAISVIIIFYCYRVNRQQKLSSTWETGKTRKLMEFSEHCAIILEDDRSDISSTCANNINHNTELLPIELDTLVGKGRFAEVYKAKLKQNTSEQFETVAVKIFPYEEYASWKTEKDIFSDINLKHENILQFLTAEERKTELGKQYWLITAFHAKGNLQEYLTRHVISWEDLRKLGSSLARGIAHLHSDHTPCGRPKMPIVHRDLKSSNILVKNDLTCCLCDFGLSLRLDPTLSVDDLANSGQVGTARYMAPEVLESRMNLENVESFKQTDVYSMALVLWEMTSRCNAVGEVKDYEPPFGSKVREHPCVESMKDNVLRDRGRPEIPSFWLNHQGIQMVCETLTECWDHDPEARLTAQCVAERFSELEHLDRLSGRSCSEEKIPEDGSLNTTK
# Death-associated protein kinase 3 (Homo sapiens), sequence (O43293 whole entry, looked up): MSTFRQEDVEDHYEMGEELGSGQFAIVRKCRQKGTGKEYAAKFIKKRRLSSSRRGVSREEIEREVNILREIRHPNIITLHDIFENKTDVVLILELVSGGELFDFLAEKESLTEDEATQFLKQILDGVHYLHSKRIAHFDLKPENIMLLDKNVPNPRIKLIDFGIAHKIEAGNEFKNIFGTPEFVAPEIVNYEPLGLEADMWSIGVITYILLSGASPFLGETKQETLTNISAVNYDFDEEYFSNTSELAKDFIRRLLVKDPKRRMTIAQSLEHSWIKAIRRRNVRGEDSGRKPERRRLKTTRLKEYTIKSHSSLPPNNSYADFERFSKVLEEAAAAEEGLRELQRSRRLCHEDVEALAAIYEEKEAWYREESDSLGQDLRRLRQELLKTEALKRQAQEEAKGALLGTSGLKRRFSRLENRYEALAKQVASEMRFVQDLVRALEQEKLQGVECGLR
# Dual specificity protein kinase CLK1 (Homo sapiens), sequence (P49759 whole entry, looked up): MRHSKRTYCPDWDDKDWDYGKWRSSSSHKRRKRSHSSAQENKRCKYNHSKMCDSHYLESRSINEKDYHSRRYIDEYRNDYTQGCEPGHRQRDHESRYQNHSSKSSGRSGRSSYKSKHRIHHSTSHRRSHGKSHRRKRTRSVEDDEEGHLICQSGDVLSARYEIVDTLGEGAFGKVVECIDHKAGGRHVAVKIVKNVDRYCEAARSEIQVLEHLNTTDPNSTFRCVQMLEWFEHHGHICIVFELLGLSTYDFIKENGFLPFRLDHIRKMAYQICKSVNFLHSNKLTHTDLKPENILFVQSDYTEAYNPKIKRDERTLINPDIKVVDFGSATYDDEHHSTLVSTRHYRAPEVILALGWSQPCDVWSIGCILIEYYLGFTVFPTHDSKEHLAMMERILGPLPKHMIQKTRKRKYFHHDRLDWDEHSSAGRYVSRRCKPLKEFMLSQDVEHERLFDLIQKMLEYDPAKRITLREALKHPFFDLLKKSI
# Ribosomal protein S6 kinase alpha-1 (Homo sapiens), sequence (Q15418 whole entry, looked up): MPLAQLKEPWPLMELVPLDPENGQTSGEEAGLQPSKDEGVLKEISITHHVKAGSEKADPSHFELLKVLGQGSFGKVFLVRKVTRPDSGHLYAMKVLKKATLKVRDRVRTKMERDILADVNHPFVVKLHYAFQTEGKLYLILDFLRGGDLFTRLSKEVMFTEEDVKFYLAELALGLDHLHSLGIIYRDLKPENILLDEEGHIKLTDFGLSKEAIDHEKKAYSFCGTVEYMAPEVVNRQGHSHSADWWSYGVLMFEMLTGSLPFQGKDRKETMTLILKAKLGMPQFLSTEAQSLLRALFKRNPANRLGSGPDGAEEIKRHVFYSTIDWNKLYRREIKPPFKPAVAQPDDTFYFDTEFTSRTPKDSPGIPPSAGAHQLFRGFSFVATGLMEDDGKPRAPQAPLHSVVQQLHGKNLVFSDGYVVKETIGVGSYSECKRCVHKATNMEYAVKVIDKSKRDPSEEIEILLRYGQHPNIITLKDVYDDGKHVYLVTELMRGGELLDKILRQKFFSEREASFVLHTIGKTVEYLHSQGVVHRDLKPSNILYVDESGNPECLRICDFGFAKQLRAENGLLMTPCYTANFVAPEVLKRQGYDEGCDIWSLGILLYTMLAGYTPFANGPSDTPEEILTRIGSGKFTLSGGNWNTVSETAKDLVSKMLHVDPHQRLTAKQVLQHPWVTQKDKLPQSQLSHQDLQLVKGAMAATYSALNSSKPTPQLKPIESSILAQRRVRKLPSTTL
ΔTm [1],ΔTm [2],ΔTm [4],ΔTm [5],ΔTm [6],ΔTm [7],Structure (SMILES),ΔTm [3]
1 °C,0.3 °C,0.9 °C,2.6 °C,0.7 °C,1.5 °C,CC(=O)NCC1c2c(n(C)c3c(Cl)c(Cl)ccc23)C(=O)NC1(C)C (racemic),0.8 °C
5.1 °C,0.9 °C,5.8 °C,6.4 °C,1.8 °C,8.1 °C,Cn1c2c(c3ccc(Cl)c(Cl)c31)C(C#N)C(C)(C)NC2=O (centres undefined),3.4 °C
2.7 °C,1.8 °C,7.5 °C,5.1 °C,0.4 °C,3 °C,Cn1c2c(c3ccc(Cl)c(Cl)c31)C(CN)C(C)(C)NC2=O (racemic),3.6 °C
2 °C,2.7 °C,6.9 °C,5.9 °C,3.1 °C,7.9 °C,Cn1c2c(Cl)c(Cl)ccc2c2cc(N)[nH]c(=O)c21,2.6 °C
1.7 °C,3.4 °C,6.2 °C,4.6 °C,4.6 °C,10.1 °C,Cn1c2c(Cl)c(Cl)ccc2c2cc[nH]c(=O)c21,3.4 °C
4.6 °C,0.4 °C,2.6 °C,3.5 °C,0.5 °C,5 °C,CCC1(CC)NC(=O)c2c(c3ccc(Cl)c(Cl)c3n2C)C1C#N (centres undefined),2.4 °C
1.5 °C,3.2 °C,3.5 °C,3.9 °C,1.7 °C,10.4 °C,Cn1c2c(Cl)c(Cl)ccc2c2cn[nH]c(=O)c21,4 °C

# Further lines, the compound ahead of its results:
Structure (SMILES),ΔTm [1],ΔTm [2],ΔTm [4],ΔTm [5],ΔTm [6],ΔTm [7],ΔTm [3]
Cn1c2c(c3ccc(Cl)c(Cl)c31)C(C#N)C1(CCNCC1)NC2=O (racemic),6.8 °C,5.6 °C,4.3 °C,7 °C,1 °C,–,10.6 °C
Cn1c2c(c3ccc(Cl)c(Cl)c31)C(C#N)C1(CCCC1)NC2=O (centres undefined),2.5 °C,0.1 °C,2 °C,4.8 °C,0.5 °C,2.2 °C,1.5 °C
CCN1CCC2(CC1)NC(=O)c1c(c3ccc(Cl)c(Cl)c3n1C)C2C#N (racemic),3.2 °C,2.6 °C,1.6 °C,4 °C,0 °C,0.3 °C,4.6 °C
Cn1c2c(c3ccccc31)C(C#N)C(C)(C)NC2=O (centres undefined),0.9 °C,1.7 °C,0.5 °C,2.4 °C,0.4 °C,2.9 °C,0.6 °C
N#CC1c2c([nH]c3c(Cl)c(Cl)ccc23)C(=O)NC12CCCCC2 (racemic),1.3 °C,0 °C,2.2 °C,5.4 °C,0.4 °C,–,3.4 °C
Cn1c2c(c3ccc(Cl)c(Cl)c31)C(C#N)C1(CCN(C(=O)OC(C)(C)C)CC1)NC2=O (racemic),0.1 °C,0.3 °C,0.6 °C,0.5 °C,0 °C,–,-0.2 °C
CC1(C)NC(=O)c2[nH]c3c(Cl)c(Cl)ccc3c2C1C#N (centres undefined),1.7 °C,0.3 °C,3 °C,5.3 °C,1.4 °C,6.8 °C,2 °C
CN1CCC2(CC1)NC(=O)c1c(c3ccc(Cl)c(Cl)c3n1C)C2C#N (racemic),3.3 °C,3.4 °C,2.7 °C,5.7 °C,0.5 °C,1.1 °C,6.3 °C
Cn1c2c(c3ccc(Cl)c(Cl)c31)C(C#N)C1(CCOCC1)NC2=O (centres undefined),2.7 °C,1.1 °C,2.7 °C,4.6 °C,0.6 °C,2.6 °C,3.1 °C
